# Data reported in the RNAGym collection of RNA variant scans (doi:10.1126/science.aae0568).
# Fewer inactive variants are shown than the library holds.
# B1: tRNA (parent)
# chain: GUUCCGUUGGCGUAAUGGUAACGCGUCUCCCUCCUAAGGAGAAGACUGCGGGUUCGAGUCCCGUACGGAACG
# Variants of: B1
# Experiment: yeast fitness relative to wild type (ratio to wild type); higher = fitter; tRNA-Arg(CCU), competitive growth, 37 C, YPD
# Procedure, shortened: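 A pool of Saccharomyces cerevisiae strains, each with a tRNA-Arg(CCU) gene variant at the native genomic locus, was competed in YPD at 37°C for 24 hours across six parallel replicates. The variants had been chemically synthesised at a 3% per-site mutation rate over 69 sites, and gene amplicons before and after competition were read by 100-nucleotide paired-end sequencing. Darwinian fitness relative to wild type rested on changes in genotype frequencies. Genotypes required ≥ 100 starting reads, and estimates < 0.5 were set to 0.5.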
row,Variant,yeast fitness
1,GUUCCGUUGGCGUAAUGGUAACGCGUCUUCCUCCUAACGAGAAGACUGCGGGUUUGAGUCCCGUACCGAACG,≤ 0.5
2,GUUCCGUUGGCGUAAUGGUAACGCGUCUUCCUGCUAAGGAGAAGACUGCGGAUUCGACUCCCGUACGGAACG,0.596
3,GUUCCGUUGGCGUAAUGGUAACGCGUCUUCCUAUUAAGGAGAAGACUGCGCGUUCGAGUCCCGAAUGGCACG,≤ 0.5
4,GUUCCGUUGGCGUAAUGGUAACGCGUCUUCCUCCUAAGGAGAAGACUGCGGGUUUGAGUCCCGUACGGAACG,0.636
5,GUUCCGUUGGCGUAAUGGUAACGCGUCUUCCUUCCAAGGAGAAGACUGCGGGUACGAGUCCCGUACGGAACG,≤ 0.5
6,GUUCCGUUGGCGUAAUGGUAACGCGUCUUCCUCGUAAGGAGAAGACUGCGGGUUCGAGUCCCGUGCGGAACG,0.668
7,GUUCCGUUGGCGUAAUGGUAACGCGUCUUCCUCCUAACGAGAAGGCUGCGCGUUCGAGUCCCGUACGGAACG,≤ 0.5
8,GUUCCGUUGGCGUAAUGGUAACGCGUCUUCCUCCUAAGGAACAGACUGCCGGUUCGAGUCCCGUACGGAGCG,≤ 0.5
9,GUUCCGUUGGCGUAAUGGUAACGCGUCUUCUUCCUAAGGACAAGACUGCGGGUUCGAGUCCCGUGCGGAACG,0.609
10,GUUCCGUUGGCGUAAUGGUAACGCGUCUUCCUCCUAAGGAGAAGAGUGCGGGUUCAAGUACGGUAAGGAACG,0.543
11,GUUCCGUUGGCGUAAUGGUAACGCGUCUUACUCCUAAGGAGAAGACUGCGGGUUCGAGUCCCGUUCGGAACG,≤ 0.5
12,GUUCCGUUGGCGUAAUGGUAACGCGUCUUCCUCCUAAGGAGAAGACUGCGGGUUCGAGUCCCGUAAGGAACG,0.591
13,GUUCCGUUGGCGUAAUGGUAACGCGUCUUCCUCCUAAGGAGAAGACUGCGGGUUCGAGUCCCGUAUGGAACG,0.796
14,GUUCCGUUGGCGUAAUGGUAACGCGUCUUCCUCCUAAGGAGAAGACUGAGGGUUCGAGUCCCGUACCGAACG,≤ 0.5
15,GUUCCGUUGGCGUAAUGGUAACGCGUCUUCUUCCUAAGGAGAAGACUGCGGGUUCGAGUCCCGUAUGGAACG,0.591
16,GUUCCGUUGGCGUAAUGGUAACGCGUCUUCCUCCUAAGGAGAAGACUGCGGGUUCGAGUCUCGUACGGAACG,0.706
17,GUUCCGUUGGCGUAAUGGUAACGCGUCUUCCUCCUAAGGAGAAGACUGCGGGUUUGAGUCCCGUGCGGAACG,≤ 0.5
18,GUUCCGUUGGCGUAAUGGUAACGCGUCUUCCUACUAAAGAGAAGACUGCGGGUUCGACUCCCGUUCGGAACG,≤ 0.5
19,GUUCCGUUGGCGUAAUGGUAACGCGUCUUUCUCCUAAGGAGAAGACUGCGGGUUCGAGUCCCGUGCGGAACG,0.704

row,Variant,yeast fitness
1,GUUCCGUUGGCGUAAUGGUAACGCGUCUUCCUCCUAAGGAGAACACUGCGGGUUCGUGUCCCGUACGGAACG,0.635
2,GUUCCGUUGGCGUAAUGGUAACGCGUCUUCUUCCUAAGGAGAAGACUGCGGGUUCGAGUCCCGUACGGAACG,0.846
3,GUUCCGUUGGCGUAAUGGUAACGCGUCUUCCUCCUAAGGAAAAGCCUGCGGGUUCGAGUCCCGUACUGAACG,≤ 0.5
4,GUUCCGUUGGCGUAAUGGUAACGCGUCUUCCUCCUAAGGAGAAGACUGCGGGUUCGAGUCUCCUACGGAACG,≤ 0.5
5,GUUCCGUUGGCGUAAUGGUAACGCGUCUUCCUCCUAAGGAGAAGACUGCGGGUUCGAGUCCGGUACGAAACG,≤ 0.5
6,GUUCCGUUGGCGUAAUGGUAACGCGUCUUCCUCAUAAGGAGAAGACUGCGAGUUCGAGUCCCGUACGGAACG,0.664
7,GUUCCGUUGGCGUAAUGGUAACGCGUCUUCCUACUAAAGAGAAGACUGCGGGUUCGAGUCCCGUACGGAACG,≤ 0.5
8,GUUCCGUUGGCGUAAUGGUAACGCGUCUUCCUACUAACGAGAAGACUGCGGGUUCGAGUCCCGUACGGAACG,0.638
9,GUUCCGUUGGCGUAAUGGUAACGCGUCUUCUUCCUAAGGAGAAGACUGCGGGUGCGAGUCCCGUCCAGAACG,0.549
10,GUUCCGUUGGCGUAAUGGUAACGCGUCUUCCUUCUAAGCAGAAGACUGCGGGUUCGUGUCCCGUACGGAACG,≤ 0.5
11,GUUCCGUUGGCGUAAUGGUAACGCGUCUUCCUCCUAAGGAGAAGAAUGCGGGUUCGAGUCCCGUACGGAACG,0.932
12,GUUCCGUUGGCGUAAUGGUAACGCGUCUUCCUCCUAAGGAGAAGAUUGCGGGUUCGAGUCCCGUACGGAACG,0.929
13,GUUCCGUUGGCGUAAUGGUAACGCGUCUUCAUCCUAAGGAGAAAACUGCGGGUUCGAGUCCCGUACGGAACG,0.885
14,GUUCCGUUGGCGUAAUGGUAACGCGUCUUCAUCCUAAGGAGAAGAUUGCGGGUUCGAGUCCCGUACGGAACG,0.552
15,GUUCCGUUGGCGUAAUGGUAACGCGUCUUUCUCCUAAGGAGAAGACUGCGGGUUCGAGUCCCAUACGGAACG,0.514
16,GUUCCGUUGGCGUAAUGGUAACGCGUCUUCCUCCUAAGGAGAAGACUGUGGGUUCGAGUCCCGUACGGAACG,0.836
17,GUUCCGUUGGCGUAAUGGUAACGCGUCUUCCUCCUAAAGAGAAGACUCCGGGUUCGAGUCCGGUACGGAACG,0.525
18,GUUCCGUUGGCGUAAUGGUAACGCGUCUUCCUCCUAACGAGAUGACUGCGGGUUUGAGUCCCGUACGGAACG,0.516
19,GUUCCGUUGGCGUAAUGGUAACGCGUCUUCCUCCUAACGAGAAGAAUGCGGGUUCGAGUCCCGUACGGAACG,≤ 0.5
